These results are taken from ChEMBL document CHEMBL1156926, “CoMFA analysis of tgDHFR and rlDHFR based on antifolates with 6-5 fused ring system using the all-orientation search (AOS) routine and a modified cross-validated r(2)-guided region selection (q(2)-GRS) routine and its initial application” (Bioorg Med Chem, 2010).

For experiment [1], the target named is T1, Bifunctional dihydrofolate reductase-thymidylate synthase (Toxoplasma gondii, UniProt Q07422).
T1 sequence (Q07422 whole entry): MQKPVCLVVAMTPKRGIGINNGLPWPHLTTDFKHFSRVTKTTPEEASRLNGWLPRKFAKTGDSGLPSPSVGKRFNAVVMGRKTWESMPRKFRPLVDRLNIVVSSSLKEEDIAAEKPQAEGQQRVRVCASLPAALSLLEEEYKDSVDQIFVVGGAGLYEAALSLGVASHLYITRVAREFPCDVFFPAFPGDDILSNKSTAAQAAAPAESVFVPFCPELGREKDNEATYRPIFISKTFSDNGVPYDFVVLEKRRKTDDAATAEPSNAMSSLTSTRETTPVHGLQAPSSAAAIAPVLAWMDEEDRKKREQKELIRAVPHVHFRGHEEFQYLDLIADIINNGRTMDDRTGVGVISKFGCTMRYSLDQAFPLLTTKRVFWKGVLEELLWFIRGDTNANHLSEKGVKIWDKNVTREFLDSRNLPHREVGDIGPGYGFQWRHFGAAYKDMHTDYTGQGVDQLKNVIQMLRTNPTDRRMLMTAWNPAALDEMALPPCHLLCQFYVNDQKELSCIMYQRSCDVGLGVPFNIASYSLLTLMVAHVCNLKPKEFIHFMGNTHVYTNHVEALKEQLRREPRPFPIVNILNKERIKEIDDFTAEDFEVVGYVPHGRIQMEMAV
As to the kind of experiment: Inhibition of Toxoplasma gondii DHFR by spectrophotometric assay.

Experiment [2] has as its target T2, Dihydrofolate reductase (Rattus norvegicus, UniProt Q920D2).
T2 sequence (Q920D2 whole entry): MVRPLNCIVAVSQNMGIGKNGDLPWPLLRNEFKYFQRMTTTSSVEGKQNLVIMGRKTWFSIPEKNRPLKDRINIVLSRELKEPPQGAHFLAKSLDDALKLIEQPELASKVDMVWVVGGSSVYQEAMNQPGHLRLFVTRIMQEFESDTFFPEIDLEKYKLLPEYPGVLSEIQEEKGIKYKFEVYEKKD
Description: Inhibition of rat liver DHFR by spectrophotometric assay.

Experiment [3] deals with Toxoplasma gondii. As to conditions: RH, 50 mg/kg.
For experiment [4], the system named is Toxoplasma gondii. Conditions: RH, 50 mg/kg. The source holds these as a separate data set.
The target in experiment [5] is T1, Bifunctional dihydrofolate reductase-thymidylate synthase. As to the kind of experiment: Inhibition of Toxoplasma gondii DHFR using dihydrofolic acid substrate and NADPH cofactor by spectrophotometric assay.
The target in experiment [6] is T2, Dihydrofolate reductase. As to the kind of experiment: Inhibition of rat liver DHFR using dihydrofolic acid substrate and NADPH cofactor by spectrophotometric assay.
For experiment [7], the target named is T3, Dihydrofolate reductase (Rattus norvegicus) (UniProt Q920D2).
T3 sequence (whole entry): T2 sequence (Q920D2 whole entry)
As to conditions: 24.6 uM.

Experiment [8] concerns Toxoplasma gondii. As to the kind of experiment: Antimicrobial activity against Toxoplasma gondii RH infected in BALB/c mouse assessed as mouse survival at 50 mg/kg, ip after 5 days. The experiment is classed as functional. As to conditions: route intraperitoneal.
The subject of experiment [9] is Toxoplasma gondii. Description: Antimicrobial activity against Toxoplasma gondii RH infected in BALB/c mouse assessed as reduction of parasite level at 50 mg/kg, ip relative to untreated control. Type of experiment: functional. Conditions: route intraperitoneal. The gist of the method: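 Female BALB/c mice (18-20 g) inoculated i.p. with 5 × 10³ cultured RH trophozoites. Treatment began 4 h after inoculation: 50 mg/kg/day i.p. (amount injected). Where folic acid was used, it was given in drinking water at 10 microgram/ml. Survival was recorded to day 5 and mice were harvested on day 6. Parasites in peritoneal exudate were counted per 1000x field (10 microliters spread over 1 cm²).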

Activity calls are given as the source filed them. The calls are words filed in the database; no cut-off is given here.

As for `Nc1nc(N)c2c(CSc3cccc4c3CCCC4)c[nH]c2n1`, the IC50 (in general, the concentration at which inhibition is half-maximal) in experiment [1] turned out to be 0.81 µM; on Dihydrofolate reductase [2] it was 3 µM. On Dihydrofolate reductase [2], `Nc1nc(N)c2c(CNc3cccc4cc5ccccc5cc34)coc2n1` yielded an IC50 of over 51 µM. As to `Nc1nc(N)c2c(CNc3ccc4c(c3)Cc3ccccc3-4)coc2n1`, the half-inhibitory concentration (IC50) at Dihydrofolate reductase [2] was over 10 µM. `Nc1nc(N)c2c(CSc3ccc(Oc4ccccc4)cc3)coc2n1` registered an IC50 against Dihydrofolate reductase [2] of 65 µM. Consider `COc1ccc(OC)c(CCCc2c[nH]c3nc(N)nc(N)c23)c1`, for which the 50% inhibitory concentration (IC50) on Dihydrofolate reductase [2] was found to be 11.8 µM. Regarding `Nc1nc(N)c2c(CCCc3cc(Cl)ccc3Cl)c[nH]c2n1`, on Dihydrofolate reductase [2], the concentration for half-maximal inhibition (IC50) came to 4.8 µM. Consider `Cc1[nH]c2nc(N)nc(N)c2c1Sc1cccc(Cl)c1`, for which the IC50 against Dihydrofolate reductase [2] was found to be 64 µM. With `Nc1nc(N)c2c(CCCc3ccccc3)c[nH]c2n1`, the 50% inhibitory concentration (IC50) in experiment [1] is 2.7 µM; against Dihydrofolate reductase [2], 8.6 µM. For the compound `Cc1[nH]c2nc(N)nc(N)c2c1Sc1cccc2c1CCCC2`, the IC50 against Dihydrofolate reductase [2] was determined as 40 µM. In the case of `COc1ccc(OC)c(Sc2c(C)[nH]c3nc(N)nc(N)c23)c1`, the half-maximal inhibitory concentration (IC50) in experiment [1] is 87 µM; at Dihydrofolate reductase [2] it was over 46 µM. Take `Cc1cccc(C)c1Sc1[nH]c2nc(N)nc(N)c2c1C` [listing 1 of 2 here]: the inhibition result in the experiment with Toxoplasma gondii [3] and in the experiment on Toxoplasma gondii [4] was “Active” throughout. `COc1cc(CCCc2c[nH]c3nc(N)nc(N)c23)cc(OC)c1OC` yielded a concentration for half-maximal inhibition (IC50) against Dihydrofolate reductase [2] of 4.8 µM.

As to `Nc1nc(N)c2c(CSc3ccccc3Oc3ccccc3)coc2n1`, the IC50 was 38 µM in experiment [1] and 18 µM at Dihydrofolate reductase [2]. `Nc1nc(N)c2c(CCCc3ccc4c(c3)CCCC4)c[nH]c2n1`: the half-maximal inhibitory concentration (IC50) against Dihydrofolate reductase [2] is 1.09 µM. In other words, the single-digit micromolar range. With `Cc1c(Sc2ccc3ccccc3c2)[nH]c2nc(N)nc(N)c12`, the IC50 is 1.6 µM in experiment [5] and 8.1 µM at Dihydrofolate reductase [6]. As for `Cc1c(Sc2cc(Cl)c(Cl)cc2Cl)[nH]c2nc(N)nc(N)c12`, the figures for the concentration for half-maximal inhibition (IC50) (in [5]; against Dihydrofolate reductase [6]) were 0.212 µM and 3 µM, respectively. In the case of `Nc1nc(N)c2c(CSc3ccccc3-c3ccccc3)coc2n1`, the half-inhibitory concentration (IC50) amounted to 105 µM in [1] and 49 µM against Dihydrofolate reductase [2]. Take `CCn1c2ccccc2c2cc(N(C)Cc3coc4nc(N)nc(N)c34)ccc21`: the IC50 in experiment [1] was 22.6 µM; on Dihydrofolate reductase [2], 24.7 µM. Take `Nc1nc(N)c2c(CSc3ccc(-c4ccccc4)cc3)coc2n1`: the IC50 in [1] was 79 µM; on Dihydrofolate reductase [2] it was 351 µM.

Consider `Nc1nc(N)c2c(CSc3cccc(Oc4ccccc4)c3)coc2n1`, for which the concentration for half-maximal inhibition (IC50) in [1] was found to be 19 µM; on Dihydrofolate reductase [2], 39 µM.

`Cc1[nH]c2nc(N)nc(N)c2c1Sc1ccc(Cl)cc1Cl`: the concentration for half-maximal inhibition (IC50) worked out at 28.2 µM in experiment [1] and 34.6 µM on Dihydrofolate reductase [2].

For `Nc1nc(N)c2c(CCCc3ccc(OCc4ccccc4)cc3)c[nH]c2n1`, the results for the IC50 (in experiment [1]; against Dihydrofolate reductase [2]) were 1.6 µM and 0.66 µM, respectively. Consider `Cc1[nH]c2nc(N)nc(N)c2c1Sc1ccccc1`, for which the concentration for half-maximal inhibition (IC50) in experiment [1] was 81 µM; against Dihydrofolate reductase [2] it was over 33 µM. For `Nc1nc(N)c2c(CNc3cccc4c3CCCC4)c[nH]c2n1`, it took 59.3 µM to reach half-maximal inhibition at Dihydrofolate reductase [2] (IC50). Take `Nc1nc(N)c2c(CSc3cccc(-c4ccccc4)c3)coc2n1`: the IC50 came out at 23 µM in experiment [1] and 31 µM against Dihydrofolate reductase [2]. For the compound `Cc1cc(C)cc(Sc2[nH]c3nc(N)nc(N)c3c2C)c1`, the half-inhibitory concentration (IC50) against Dihydrofolate reductase [6] turned out to be 7.6 µM. `COc1cc(Sc2[nH]c3nc(N)nc(N)c3c2C)cc(OC)c1OC`: the inhibition (usually the change of the read-out against control, counted positive when it falls) in experiment [7] stood at 12%. Besides, the half-maximal inhibitory concentration (IC50) against Dihydrofolate reductase [6] was over 24.6 µM.

As to `Nc1nc(N)c2c(CSc3ccc4c(c3)CCCC4)c[nH]c2n1`, the half-inhibitory concentration (IC50) in experiment [1] was determined as 9.2 µM; against Dihydrofolate reductase [2] it was 82.9 µM. As to `Cc1cccc(C)c1Sc1[nH]c2nc(N)nc(N)c2c1C.Cl`, the Survival in the experiment on Toxoplasma gondii [8] was 100%. As to `Nc1nc(N)c2c(CNc3ccc4c(c3)C(O)c3ccccc3-4)coc2n1` (stereo unspecified), the figures for the half-maximal inhibitory concentration (IC50) (in [1]; against Dihydrofolate reductase [2]) were 63 µM and over 13 µM, respectively. Take `COc1ccc(-c2nc3nc(N)nc(N)c3[nH]2)c([N+](=O)[O-])c1OC`: the half-maximal inhibitory concentration (IC50) at Dihydrofolate reductase [2] was over 25 µM.

Compound `Cc1[nH]c2nc(N)nc(N)c2c1Sc1ccc(Cl)cc1` gave an IC50 at Dihydrofolate reductase [2] of 37.4 µM. With `CCn1c2ccccc2c2cc(NCc3coc4nc(N)nc(N)c34)ccc21`, the values for the IC50 (in experiment [1]; against Dihydrofolate reductase [2]) were 4.5 µM and 12.6 µM, respectively. For the compound `COc1ccc(OC)c(NCc2nc3c(N)nc(N)nc3[nH]2)c1`, the half-maximal inhibitory concentration (IC50) against Dihydrofolate reductase [2] was over 29 µM.

In the case of `Cc1cccc(C)c1Sc1[nH]c2nc(N)nc(N)c2c1C` [listing 2 of 2 here], the survival at 50 mg/kg with Toxoplasma gondii [8] (Toxoplasma gondii, RH, ip, 120 h) was 100%. For the same compound, the “fold change (FC)” value in the experiment with Toxoplasma gondii [9] was over 2. The IC50 against Dihydrofolate reductase [6] was 0.388 µM.
